Data: paper PMC7017412 (ACS Omega, 2020)
Positions count from the first letter of the chain named.

What was measured:
F105Y hTMPK [1] = target: T1, F105Y hTMPK (Homo sapiens, UniProt P23919, F105Y); assay: ADP binding constants by two-dimensional NMR lineshape fitting of ADP titration; settings: for Kd / koff: 34 °C, pH 6.9
T1 sequence (P23919 1-212 F105Y): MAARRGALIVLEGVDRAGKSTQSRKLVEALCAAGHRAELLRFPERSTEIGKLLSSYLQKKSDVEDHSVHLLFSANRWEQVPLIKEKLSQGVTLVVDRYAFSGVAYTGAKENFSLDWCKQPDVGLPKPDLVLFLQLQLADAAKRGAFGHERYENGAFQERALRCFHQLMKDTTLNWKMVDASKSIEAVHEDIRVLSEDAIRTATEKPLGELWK
Procedure, shortened: (§1)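 ILV methyl-labelled (13CH3/13CHD2) His-tagged hTMPK was expressed in E. coli and purified by cobalt affinity and cation exchange. Samples were in D2O with 20 mM MES, 150 mM NaCl, 10 mM MgCl2, 1 mM DTT, pH 6.9, plus 2 mM TMP or AZTMP. Protein was WT 0.8 mM and F105Y 0.4 mM. ADP was titrated at 0–2.4 ligand:protein across a 1H–13C HMQC series at 34 °C. KD and koff came from 2D lineshape fitting of five shifting methyl peaks (2-state model) with bootstrap errors.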

WT hTMPK [2] = target: T2, WT hTMPK (Homo sapiens, UniProt P23919); assay: as above; settings: for Kd / koff: 34 °C, pH 6.9
T2 sequence (P23919 1-212): T1 sequence (P23919 1-212 F105Y) with Y105F
Procedure, shortened: as §1

WT hTMPK [3] = target: T2, WT hTMPK; assay type: binding; settings: WT–AZTMP, 2 mM ADP, Ile184δ1 CPMG RD
Procedure, shortened: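 Ile184δ1 CHD2 methyl 1H CPMG dispersion was run at 34 °C on a WT–AZTMP sample with 2 mM ADP, in pH 6.9 MES/MgCl2 D2O buffer. Trelax was 40 ms with ncyc 1–78. pa and kex were fitted by grid search to the full exchange equation, and koff was derived from them. Errors are ±2 standard error from 100 bootstrap resampled datasets.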

WT hTMPK [4] = target: T2, WT hTMPK; settings: cited from earlier work
F105Y hTMPK [5] = target: T1, F105Y hTMPK; settings: cited from earlier work
TMPK from yeast (ScTMPK) = settings: cited from earlier work

Nc1ncnc2c1ncn2[C@@H]1O[C@H](COP(=O)(O)OP(=O)(O)O)[C@@H](O)[C@H]1O [ADP]
Kd (F105Y hTMPK [1]; ADP binding to F105Y hTMPK with 2 mM AZTMP bound): 4.4 ± 1.7 µM | Kd (F105Y hTMPK [1]; ADP binding to F105Y hTMPK with 2 mM TMP bound): 4.2 ± 1.3 µM | koff (F105Y hTMPK [1]; ADP off-rate from F105Y hTMPK with 2 mM AZTMP bound): 0.20 ± 0.9 s^–1 | koff (F105Y hTMPK [1]; ADP off-rate from F105Y hTMPK with 2 mM TMP bound): 2.7 ± 0.8 s^–1 | reduced ADP off-rate (koff) with AZTMP bound relative to TMP bound (F105Y hTMPK [1]; F105Y hTMPK): 15 fold | Kd (WT hTMPK [2]; ADP binding to WT hTMPK with 2 mM AZTMP bound): 15 ± 1 µM | Kd (WT hTMPK [2]; ADP binding to WT hTMPK with 2 mM TMP bound): 15 ± 2.1 µM | koff (WT hTMPK [2]; ADP off-rate from WT hTMPK with 2 mM AZTMP bound): 24 ± 0.8 s^–1 | koff (WT hTMPK [2]; ADP off-rate from WT hTMPK with 2 mM TMP bound): 12 ± 0.7 s^–1 | faster ADP off-rate (koff) with AZTMP bound than with TMP bound (WT hTMPK [2]; WT hTMPK): 2 fold | koff estimated from kex and pa (WT hTMPK [3]): 31 ± 5.1 s^–1

Cc1cn([C@H]2C[C@H](O)[C@@H](COP(=O)(O)O)O2)c(=O)[nH]c1=O [TMP, thymidine monophosphate]
Km (WT hTMPK [4]): 6.3 µM | kCAT (WT hTMPK [4]; substrate phosphorylation): 0.73 s^–1 | kCAT (F105Y hTMPK [5]; F105Y hTMPK, substrate phosphorylation): 0.17 s^–1 | Km (F105Y hTMPK [5]; F105Y hTMPK): 4.2 µM | reduction of activity toward TMP by Phe105Tyr mutation (F105Y hTMPK [5]; F105Y vs WT hTMPK): 4 fold | kCAT (TMPK from yeast (ScTMPK)): 35 s^–1
